Laboratory results published in ChEMBL document CHEMBL3580554, “Design, synthesis, and anticonvulsant activity of new hybrid compounds derived from 2-(2,5-dioxopyrrolidin-1-yl)propanamides and 2-(2,5-dioxopyrrolidin-1-yl)butanamides” (J Med Chem, 2015).

Assays:
[1] = species on record: Rattus norvegicus; experiment: Inhibition of [125I]omega-conotoxin GVIA binding to N-type calcium channel in rat cerebral cortex synaptosomes at 100 uM incubated for 30 mins by scintillation counting based radioligand displacement assay; assay type: subcellular
[2] = species on record: Rattus norvegicus; experiment: Inhibition of [3H]BTX binding to sodium channel site 2 in rat cerebral cortex synaptosomes at 100 uM incubated for 60 mins by scintillation counting based radioligand displacement assay; assay type: subcellular
Procedure, shortened: (§1)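 Synaptoneurosomal preparations from rat cerebral cortex were used. The read-out was inhibition of specific [3H]BTX binding to the voltage-sensitive sodium channel (site 2), expressed as % inhibition of control specific binding. Compounds were tested at 1, 10, 100 and 500 μM. Inhibition above 50% was taken as significant.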

[3] = species on record: Rattus norvegicus; experiment: Inhibition of [3H]BTX binding to sodium channel site 2 in rat cerebral cortex synaptosomes at 10 uM incubated for 60 mins by scintillation counting based radioligand displacement assay; assay type: subcellular; procedure, shortened: as §1
[4] = species on record: Rattus norvegicus; experiment: Inhibition of [3H]BTX binding to sodium channel site 2 in rat cerebral cortex synaptosomes at 1 uM incubated for 60 mins by scintillation counting based radioligand displacement assay; assay type: subcellular; procedure, shortened: as §1
[5] = species on record: Rattus norvegicus; experiment: Inhibition of [3H]BTX binding to sodium channel site 2 in rat cerebral cortex synaptosomes at 500 uM incubated for 60 mins by scintillation counting based radioligand displacement assay; assay type: subcellular; procedure, shortened: as §1
[6] = test system: Mus musculus; experiment: Anticonvulsant activity in Swiss mouse assessed as protection against seizures at 300 mg/kg, ip dosed 0.25 hrs before initiation of maximal electroconvulsions by maximal electroshock test; assay type: functional
Procedure, shortened: (§2)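 Mice were dosed i.p. at a fixed 300 or 100 mg/kg (6 Hz: 100 mg/kg only). Protection was then scored against MES, sc PTZ or 6 Hz seizures at pretreatment times of 0.25, 0.5, 1 and 2 h. Groups were four mice, scored as number protected / number tested. This also gives the time course and time of peak effect.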

[7] = test system: Mus musculus; experiment: Anticonvulsant activity in Swiss mouse assessed as protection against seizures at 300 mg/kg, ip dosed 0.5 hrs before initiation of maximal electroconvulsions by maximal electroshock test; assay type: functional; procedure, shortened: as §2
[8] = test system: Mus musculus; experiment: Anticonvulsant activity in Swiss mouse assessed as protection against seizures at 300 mg/kg, ip dosed 1 hr before initiation of maximal electroconvulsions by maximal electroshock test; assay type: functional; procedure, shortened: as §2
[9] = test system: Mus musculus; experiment: Anticonvulsant activity in Swiss mouse assessed as protection against seizures at 300 mg/kg, ip dosed 2 hrs before initiation of maximal electroconvulsions by maximal electroshock test; assay type: functional; procedure, shortened: as §2
[10] = test system: Mus musculus; experiment: Anticonvulsant activity in Swiss mouse assessed as protection against seizures at 100 mg/kg, ip dosed 0.25 hrs before initiation of maximal electroconvulsions by maximal electroshock test; assay type: functional; procedure, shortened: as §2
[11] = test system: Mus musculus; experiment: Anticonvulsant activity in Swiss mouse assessed as protection against seizures at 100 mg/kg, ip dosed 0.5 hrs before initiation of maximal electroconvulsions by maximal electroshock test; assay type: functional; procedure, shortened: as §2
[12] = test system: Mus musculus; experiment: Anticonvulsant activity in Swiss mouse assessed as protection against seizures at 100 mg/kg, ip dosed 1 hr before initiation of maximal electroconvulsions by maximal electroshock test; assay type: functional; procedure, shortened: as §2
[13] = test system: Mus musculus; experiment: Anticonvulsant activity in Swiss mouse assessed as protection against seizures at 100 mg/kg, ip dosed 2 hrs before initiation of maximal electroconvulsions by maximal electroshock test; assay type: functional; procedure, shortened: as §2
[14] = test system: Mus musculus; experiment: Anticonvulsant activity in Swiss mouse assessed as protection against seizures at 300 mg/kg, ip dosed 0.25 hrs before pentylenetetrazole challenge by subcutaneous pentylenetetrazole seizure test; assay type: functional; procedure, shortened: as §2
[15] = test system: Mus musculus; experiment: Anticonvulsant activity in Swiss mouse assessed as protection against seizures at 300 mg/kg, ip dosed 0.5 hrs before pentylenetetrazole challenge by subcutaneous pentylenetetrazole seizure test; assay type: functional; procedure, shortened: as §2
[16] = test system: Mus musculus; experiment: Anticonvulsant activity in Swiss mouse assessed as protection against seizures at 300 mg/kg, ip dosed 1 hr before pentylenetetrazole challenge by subcutaneous pentylenetetrazole seizure test; assay type: functional; procedure, shortened: as §2
[17] = test system: Mus musculus; experiment: Anticonvulsant activity in Swiss mouse assessed as protection against seizures at 300 mg/kg, ip dosed 2 hrs before pentylenetetrazole challenge by subcutaneous pentylenetetrazole seizure test; assay type: functional; procedure, shortened: as §2
[18] = test system: Mus musculus; experiment: Anticonvulsant activity in Swiss mouse assessed as protection against seizures at 100 mg/kg, ip dosed 0.25 hrs before pentylenetetrazole challenge by subcutaneous pentylenetetrazole seizure test; assay type: functional; procedure, shortened: as §2
[19] = test system: Mus musculus; experiment: Anticonvulsant activity in Swiss mouse assessed as protection against seizures at 100 mg/kg, ip dosed 0.5 hrs before pentylenetetrazole challenge by subcutaneous pentylenetetrazole seizure test; assay type: functional; procedure, shortened: as §2
[20] = test system: Mus musculus; experiment: Anticonvulsant activity in Swiss mouse assessed as protection against seizures at 100 mg/kg, ip dosed 1 hr before pentylenetetrazole challenge by subcutaneous pentylenetetrazole seizure test; assay type: functional; procedure, shortened: as §2
[21] = test system: Mus musculus; experiment: Anticonvulsant activity in Swiss mouse assessed as protection against seizures at 100 mg/kg, ip dosed 2 hrs before pentylenetetrazole challenge by subcutaneous pentylenetetrazole seizure test; assay type: functional; procedure, shortened: as §2
[22] = test system: Mus musculus; experiment: Anticonvulsant activity in Swiss mouse model of 6 Hz psychomotor seizure mode assessed as protection against seizures at 100 mg/kg, ip dosed 0.25 hrs before 6 Hz electrical stimulation by 6 Hz test; assay type: functional; procedure, shortened: as §2
[23] = test system: Mus musculus; experiment: Anticonvulsant activity in Swiss mouse model of 6 Hz psychomotor seizure mode assessed as protection against seizures at 100 mg/kg, ip dosed 0.5 hrs before 6 Hz electrical stimulation by 6 Hz test; assay type: functional; procedure, shortened: as §2
[24] = test system: Mus musculus; experiment: Anticonvulsant activity in Swiss mouse model of 6 Hz psychomotor seizure mode assessed as protection against seizures at 100 mg/kg, ip dosed 1 hr before 6 Hz electrical stimulation by 6 Hz test; assay type: functional; procedure, shortened: as §2
[25] = test system: Mus musculus; experiment: Anticonvulsant activity in Swiss mouse model of 6 Hz psychomotor seizure mode assessed as protection against seizures at 100 mg/kg, ip dosed 2 hrs before 6 Hz electrical stimulation by 6 Hz test; assay type: functional; procedure, shortened: as §2
[26] = species on record: Mus musculus; experiment: Protective index, ratio of neurotoxic TD50 in Swiss mouse by Chimney test to anticonvulsant ED50 in Swiss mouse measured at 0.5 hrs of time to peak effect by maximal electroshock test
Procedure, shortened: (§3)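 Protective index was calculated as TD50 (chimney test, mouse, i.p.) divided by ED50 from the matching MES, sc PTZ or 6 Hz test, both taken at the time of peak effect.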

[27] = test system: Mus musculus; experiment: Anticonvulsant activity in ip dosed Swiss mouse assessed as protection against seizures measured at 0.5 hrs of time to peak effect by maximal electroshock test; assay type: functional
Procedure, shortened: (§4)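 Median effective doses (ED50, mg/kg) were determined i.p. in mice at the time of peak effect in the MES, sc PTZ or 6 Hz tests. Only compounds giving at least 50% protection at 100 mg/kg in that test were taken forward.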

[28] = test system: Mus musculus; experiment: Anticonvulsant activity in ip dosed Swiss mouse assessed as protection against seizures measured at 0.5 hrs of time to peak effect by subcutaneous pentylenetetrazole seizure test; assay type: functional; procedure, shortened: as §4
[29] = test system: Mus musculus; experiment: Anticonvulsant activity in ip dosed Swiss mouse assessed as protection against seizures measured at 0.5 hrs of time to peak effect by 6 Hz test by 6 Hz psychomotor seizure test; assay type: functional; procedure, shortened: as §4
[30] = Toxicity in ip dosed Swiss mouse assessed as induction of motor performance impairment measured within 60 seconds measured at 0.5 hrs of time to peak effect by Chimney test; assay type: organism-based; settings: in vivo
Procedure, shortened: (§5)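 Neurotoxicity was measured i.p. in mice by the chimney test for motor impairment. It was given as the median neurotoxic dose (TD50, mg/kg) at the time of peak effect.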

[31] = test system: Mus musculus; experiment: Protective index, ratio of neurotoxic TD50 in Swiss mouse by Chimney test to anticonvulsant ED50 in Swiss mouse measured at 0.5 hrs of time to peak effect by subcutaneous pentylenetetrazole seizure test; assay type: functional; procedure, shortened: as §3
[32] = species on record: Mus musculus; experiment: Protective index, ratio of neurotoxic TD50 in Swiss mouse by Chimney test to anticonvulsant ED50 in Swiss mouse measured at 0.5 hrs of time to peak effect by 6 Hz test by 6 Hz psychomotor seizure test; assay type: functional; procedure, shortened: as §3
[33] = test system: Mus musculus; experiment: Anticonvulsant activity in ip dosed Swiss mouse assessed as protection against seizures measured at 0.25 hrs of time to peak effect by maximal electroshock test; assay type: functional; procedure, shortened: as §4
[34] = test system: Mus musculus; experiment: Anticonvulsant activity in ip dosed Swiss mouse assessed as protection against seizures measured at 0.25 hrs of time to peak effect by subcutaneous pentylenetetrazole seizure test; assay type: functional; procedure, shortened: as §4
[35] = test system: Mus musculus; experiment: Anticonvulsant activity in ip dosed Swiss mouse assessed as protection against seizures measured at 0.25 hrs of time to peak effect by 6 Hz test by 6 Hz psychomotor seizure test; assay type: functional; procedure, shortened: as §4
[36] = Toxicity in ip dosed Swiss mouse assessed as induction of motor performance impairment measured within 60 seconds measured at 0.25 hrs of time to peak effect by Chimney test; assay type: organism-based; settings: in vivo; procedure, shortened: as §5
[37] = species on record: Mus musculus; experiment: Protective index, ratio of neurotoxic TD50 in Swiss mouse by Chimney test to anticonvulsant ED50 in Swiss mouse measured at 0.25 hrs of time to peak effect by maximal electroshock test; procedure, shortened: as §3
[38] = test system: Mus musculus; experiment: Protective index, ratio of neurotoxic TD50 in Swiss mouse by Chimney test to anticonvulsant ED50 in Swiss mouse measured at 0.25 hrs of time to peak effect by subcutaneous pentylenetetrazole seizure test; assay type: functional; procedure, shortened: as §3
[39] = species on record: Mus musculus; experiment: Protective index, ratio of neurotoxic TD50 in Swiss mouse by Chimney test to anticonvulsant ED50 in Swiss mouse measured at 0.25 hrs of time to peak effect by 6 Hz test by 6 Hz psychomotor seizure test; assay type: functional; procedure, shortened: as §3

Structure (SMILES) | Activity [6] [%] | Activity [7] [%] | Activity [8] [%] | Activity [9] [%] | Activity [10] [%] | Activity [11] [%] | Activity [12] [%] | Activity [13] [%] | Activity [14] [%] | Activity [15] [%] | Activity [16] [%] | Activity [17] [%] | Activity [18] [%] | Activity [19] [%] | Activity [20] [%] | Activity [21] [%] | Activity [22] [%] | Activity [23] [%] | Activity [24] [%] | Activity [25] [%] | further results
CC1(C)O[C@@H]2[C@@H](CO[C@@]3(COS(N)(=O)=O)OC(C)(C)O[C@@H]23)O1 |  |  |  |  |  |  |  |  |  |  |  |  |  |  |  |  |  |  |  |  | inhibition [1]: 3.1%
NC(=O)N1c2ccccc2C=Cc2ccccc21 |  |  |  |  |  |  |  |  |  |  |  |  |  |  |  |  |  |  |  |  | inhibition [2]: 17.4%; inhibition [3]: 4.6%; inhibition [4]: 2.7%; inhibition [5]: 33.6%
CC(C(=O)N1CCN(c2cccc(Cl)c2)CC1)N1C(=O)CCC1=O (racemic) | 75 | 100 | 75 | 50 | 50 | 75 | 50 | 0 | 75 | 75 | 75 | 75 | 50 | 75 | 50 | 25 | 100 | 100 | 75 | 25 | Ratio TD50/ED50 [26]: 1.69; ED50 [27]: 119 mg/kg; ED50 [28]: 69.6 mg/kg; ED50 [29]: 50.4 mg/kg; TD50 at 0.5 h [30]: 202 mg/kg; Ratio TD50/ED50 [31]: 2.9; Ratio TD50/ED50 [32]: 4
CC(C(=O)N1CCN(c2ccccc2C(F)(F)F)CC1)N1C(=O)CCC1=O (racemic) | 100 | 100 | 75 | 75 | 100 | 25 | 25 | 0 | 100 | 100 | 75 | 50 | 100 | 75 | 25 | 0 | 100 | 25 | 0 | 0 | ED50 [33]: 75.5 mg/kg; ED50 [34]: 87.1 mg/kg; ED50 [35]: 74.2 mg/kg; TD50 at 0.25 h [36]: 149 mg/kg; Ratio TD50/ED50 [37]: 1.97; Ratio TD50/ED50 [38]: 1.71; Ratio TD50/ED50 [39]: 2.01
CCC1(C)CC(=O)NC1=O (centres undefined) [ETHOSUXIMIDE] |  |  |  |  |  |  |  |  |  |  |  |  |  |  |  |  |  |  |  |  | ED50 [33]: > 500 mg/kg; ED50 [34]: 148 mg/kg; ED50 [35]: > 200 mg/kg; TD50 at 0.25 h [36]: 722 mg/kg; Ratio TD50/ED50 [38]: 4.89
